Converted amounts (≈) assume the structure as drawn.
Columns and labels:
Format in all cases: functional
Enterococcus faecalis [1] = test: Antibacterial activity against Enterococcus faecalis 14-2 after 18 to 24 hrs
How it was run: (§1)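 MIC by standard NCCLS reference procedure (M100-S11); lowest concentration of compound inhibiting visible bacterial growth after incubation at 35 °C for 18–24 h, read as complete inhibition of growth. Ciprofloxacin, levofloxacin and moxifloxacin run alongside as reference agents.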

Enterococcus faecium [2] = test: Antibacterial activity against Enterococcus faecium 14-1 after 18 to 24 hrs; how it was run: as §1
Enterococcus faecium [3] = test: Antibacterial activity against Enterococcus faecium 14-2 after 18 to 24 hrs; how it was run: as §1
Enterococcus faecium [4] = test: Antibacterial activity against Enterococcus faecium 14-5 after 18 to 24 hrs; how it was run: as §1
Enterococcus faecium [5] = test: Antibacterial activity against Enterococcus faecium 14-6 after 18 to 24 hrs; how it was run: as §1
[6] = test system: Mycobacterium tuberculosis; test: Antimycobacterial activity against Mycobacterium tuberculosis H37Rv ATCC 27294 by alamar blue assay
How it was run: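 Microplate Alamar Blue Assay; MIC is the lowest concentration giving ≥90% reduction in fluorescence relative to the mean of replicate bacterium-only controls. MDR strain 6133 is resistant to isoniazid and rifampicin.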

Escherichia coli [7] = test: Antibacterial activity against Escherichia coli ATCC 25922 after 18 to 24 hrs; how it was run: as §1
Escherichia coli [8] = test: Antibacterial activity against ESBL-positive Escherichia coli 14-1 after 18 to 24 hrs; how it was run: as §1
Escherichia coli [9] = test: Antibacterial activity against ESBL-positive Escherichia coli 14-2 after 18 to 24 hrs; how it was run: as §1
Escherichia coli [10] = test: Antibacterial activity against Escherichia coli 14-1 after 18 to 24 hrs; how it was run: as §1
Escherichia coli [11] = test: Antibacterial activity against Escherichia coli 14-2 after 18 to 24 hrs; how it was run: as §1
Klebsiella pneumoniae [12] = test: Antibacterial activity against ESBL-positive Klebsiella pneumoniae 14-17 after 18 to 24 hrs; how it was run: as §1
Klebsiella pneumoniae [13] = test: Antibacterial activity against ESBL-positive Klebsiella pneumoniae 14-18 after 18 to 24 hrs; how it was run: as §1
Klebsiella pneumoniae [14] = test: Antibacterial activity against ESBL-positive Klebsiella pneumoniae 14-19 after 18 to 24 hrs; how it was run: as §1
Klebsiella pneumoniae [15] = test: Antibacterial activity against Klebsiella pneumoniae 14-1 after 18 to 24 hrs; how it was run: as §1
Klebsiella pneumoniae [16] = test: Antibacterial activity against Klebsiella pneumoniae 14-2 after 18 to 24 hrs; how it was run: as §1
Klebsiella pneumoniae [17] = test: Antibacterial activity against Klebsiella pneumoniae 14-3 after 18 to 24 hrs; how it was run: as §1
Klebsiella pneumoniae [18] = test: Antibacterial activity against Klebsiella pneumoniae 14-4 after 18 to 24 hrs; how it was run: as §1
Pseudomonas aeruginosa [19] = test: Antibacterial activity against Pseudomonas aeruginosa ATCC 27853 after 18 to 24 hrs; how it was run: as §1
Pseudomonas aeruginosa [20] = test: Antibacterial activity against Pseudomonas aeruginosa 14-9 after 18 to 24 hrs; how it was run: as §1
Pseudomonas aeruginosa [21] = test: Antibacterial activity against Pseudomonas aeruginosa 14-14 after 18 to 24 hrs; how it was run: as §1
Pseudomonas aeruginosa [22] = test: Antibacterial activity against Pseudomonas aeruginosa 14-15 after 18 to 24 hrs; how it was run: as §1
Pseudomonas aeruginosa [23] = test: Antibacterial activity against Pseudomonas aeruginosa 14-16 after 18 to 24 hrs; how it was run: as §1
Pseudomonas aeruginosa [24] = test: Antibacterial activity against Pseudomonas aeruginosa 14-19 after 18 to 24 hrs; how it was run: as §1
Staphylococcus aureus [25] = test: Antibacterial activity against Staphylococcus aureus CMCC 26003 after 18 to 24 hrs; how it was run: as §1
Staphylococcus aureus [26] = test: Antibacterial activity against methicillin-sensitive Staphylococcus aureus 14-1 after 18 to 24 hrs; how it was run: as §1
Staphylococcus aureus [27] = test: Antibacterial activity against methicillin-sensitive Staphylococcus aureus 14-2 after 18 to 24 hrs; how it was run: as §1
Staphylococcus aureus [28] = test: Antibacterial activity against methicillin-sensitive Staphylococcus aureus 14-3 after 18 to 24 hrs; how it was run: as §1
Staphylococcus aureus [29] = test: Antibacterial activity against methicillin-sensitive Staphylococcus aureus 14-4 after 18 to 24 hrs; how it was run: as §1
Staphylococcus aureus [30] = test: Antibacterial activity against methicillin-resistant Staphylococcus aureus 14-4 after 18 to 24 hrs
Staphylococcus aureus [31] = test: Antibacterial activity against methicillin-resistant Staphylococcus aureus 14-5 after 18 to 24 hrs
[32] = test system: Staphylococcus epidermidis; test: Antibacterial activity against methicillin-sensitive Staphylococcus epidermidis 14-2 after 18 to 24 hrs; how it was run: as §1
[33] = test system: Staphylococcus epidermidis; test: Antibacterial activity against methicillin-resistant Staphylococcus epidermidis 14-21 after 18 to 24 hrs
[34] = test system: Staphylococcus epidermidis; test: Antibacterial activity against methicillin-resistant Staphylococcus epidermidis 14-22 after 18 to 24 hrs
[35] = test system: Staphylococcus epidermidis; test: Antibacterial activity against methicillin-resistant Staphylococcus epidermidis 14-37 after 18 to 24 hrs
[36] = test system: Staphylococcus epidermidis; test: Antibacterial activity against methicillin-resistant Staphylococcus epidermidis 14-39 after 18 to 24 hrs
Streptococcus pneumoniae = test: Antibacterial activity against Streptococcus pneumoniae ATCC 19615 after 18 to 24 hrs; how it was run: as §1
Enterococcus faecalis [37] = test: Antibacterial activity against Enterococcus faecalis 14-1 after 18 to 24 hrs; how it was run: as §1

SMILES | MIC (Enterococcus faecalis [1]) | MIC (Enterococcus faecium [2]) | MIC (Enterococcus faecium [3]) | MIC (Enterococcus faecium [4]) | MIC (Enterococcus faecium [5]) | MIC90 [6] | MIC (Escherichia coli [7]) | MIC (Escherichia coli [8]) | MIC (Escherichia coli [9]) | MIC (Escherichia coli [10]) | MIC (Escherichia coli [11]) | MIC (Klebsiella pneumoniae [12]) | MIC (Klebsiella pneumoniae [13]) | MIC (Klebsiella pneumoniae [14]) | MIC (Klebsiella pneumoniae [15]) | MIC (Klebsiella pneumoniae [16]) | MIC (Klebsiella pneumoniae [17]) | MIC (Klebsiella pneumoniae [18]) | MIC (Pseudomonas aeruginosa [19]) | MIC (Pseudomonas aeruginosa [20]) | other results
NCC1CN(c2nc3c(cc2F)c(=O)c(C(=O)O)cn3[C@@H]2C[C@@H]2F)C/C1=N\OCc1ccc(F)cc1 (stereo partly specified) | < 0.008 µg/mL | 1 µg/mL (≈ 1.99 µM) | 2 µg/mL (≈ 3.99 µM) | 8 µg/mL (≈ 16 µM) | 8 µg/mL (≈ 16 µM) | < 0.25 µg/mL | < 0.008 µg/mL | 8 µg/mL (≈ 16 µM) | 64 µg/mL (≈ 128 µM) | 64 µg/mL (≈ 128 µM) | 64 µg/mL (≈ 128 µM) | 8 µg/mL (≈ 16 µM) | 16 µg/mL (≈ 31.9 µM) | 64 µg/mL (≈ 128 µM) | 64 µg/mL (≈ 128 µM) | > 128 µg/mL | 64 µg/mL (≈ 128 µM) | 128 µg/mL (≈ 255 µM) | 4 µg/mL (≈ 7.98 µM) | 8 µg/mL (≈ 16 µM) | MIC (Pseudomonas aeruginosa [21]): 16 µg/mL (≈ 31.9 µM); MIC (Pseudomonas aeruginosa [22]): 16 µg/mL (≈ 31.9 µM); MIC (Pseudomonas aeruginosa [23]): 16 µg/mL (≈ 31.9 µM); MIC (Pseudomonas aeruginosa [24]): 16 µg/mL (≈ 31.9 µM); MIC (Staphylococcus aureus [25]): < 0.008 µg/mL; MIC (Staphylococcus aureus [26]): 4 µg/mL (≈ 7.98 µM); MIC (Staphylococcus aureus [27]): < 0.008 µg/mL; MIC (Staphylococcus aureus [28]): < 0.008 µg/mL; MIC (Staphylococcus aureus [29]): < 0.008 µg/mL; MIC (Staphylococcus aureus [30]): 32 µg/mL (≈ 63.8 µM); MIC (Staphylococcus aureus [31]): 16 µg/mL (≈ 31.9 µM); MIC [32]: 64 µg/mL (≈ 128 µM); MIC [33]: 8 µg/mL (≈ 16 µM); MIC [34]: 8 µg/mL (≈ 16 µM); MIC [35]: 8 µg/mL (≈ 16 µM); MIC [36]: 16 µg/mL (≈ 31.9 µM); MIC (Streptococcus pneumoniae): 0.03 µg/mL (≈ 0.0598 µM); MIC (Enterococcus faecalis [37]): 64 µg/mL (≈ 128 µM)
CO/N=C1\CN(c2nc3c(cc2F)c(=O)c(C(=O)O)cn3[C@@H]2C[C@@H]2F)CC1N (stereo partly specified) | 2 µg/mL (≈ 5.08 µM) | 128 µg/mL (≈ 325 µM) | 128 µg/mL (≈ 325 µM) | 128 µg/mL (≈ 325 µM) | > 128 µg/mL | 0.867 µg/mL (≈ 2.2 µM) | 0.25 µg/mL (≈ 0.636 µM) | 16 µg/mL (≈ 40.7 µM) | > 128 µg/mL | 128 µg/mL (≈ 325 µM) | 128 µg/mL (≈ 325 µM) | 8 µg/mL (≈ 20.3 µM) | 8 µg/mL (≈ 20.3 µM) | > 128 µg/mL | > 128 µg/mL | 128 µg/mL (≈ 325 µM) | > 128 µg/mL | 128 µg/mL (≈ 325 µM) | 4 µg/mL (≈ 10.2 µM) | 8 µg/mL (≈ 20.3 µM) | MIC (Pseudomonas aeruginosa [21]): 8 µg/mL (≈ 20.3 µM); MIC (Pseudomonas aeruginosa [22]): 8 µg/mL (≈ 20.3 µM); MIC (Pseudomonas aeruginosa [23]): 8 µg/mL (≈ 20.3 µM); MIC (Pseudomonas aeruginosa [24]): 8 µg/mL (≈ 20.3 µM); MIC (Staphylococcus aureus [25]): 0.5 µg/mL (≈ 1.27 µM); MIC (Staphylococcus aureus [26]): 32 µg/mL (≈ 81.4 µM); MIC (Staphylococcus aureus [27]): 0.5 µg/mL (≈ 1.27 µM); MIC (Staphylococcus aureus [28]): 1 µg/mL (≈ 2.54 µM); MIC (Staphylococcus aureus [29]): 1 µg/mL (≈ 2.54 µM); MIC (Staphylococcus aureus [30]): 128 µg/mL (≈ 325 µM); MIC (Staphylococcus aureus [31]): 64 µg/mL (≈ 163 µM); MIC [32]: 128 µg/mL (≈ 325 µM); MIC [33]: 64 µg/mL (≈ 163 µM); MIC [34]: 32 µg/mL (≈ 81.4 µM); MIC [35]: 32 µg/mL (≈ 81.4 µM); MIC [36]: 64 µg/mL (≈ 163 µM); MIC (Streptococcus pneumoniae): 0.25 µg/mL (≈ 0.636 µM); MIC (Enterococcus faecalis [37]): 128 µg/mL (≈ 325 µM)
